FGF22 binding = binders of human FGF22 protein, primary screen, FGF22 synaptogenesis inhibitor project, biophysical, thermal shift, single point; Fibroblast growth factor 22 (Homo sapiens), Q9HCT0; recombinant FGF22 thermal shift, SYPRO orange fluorescence; percent of sucrose octasulfate shift, DMSO zero; activity (Tm shift, normalised), % at 9.99 µM; 340,000 compounds, 1.5% hits;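 active = mean Tm shift, scaled 0 neutral to 100 positive control, at about 1.3% or above, every replicate too, limit read from the data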
Target sequence (Q9HCT0 whole entry, looked up): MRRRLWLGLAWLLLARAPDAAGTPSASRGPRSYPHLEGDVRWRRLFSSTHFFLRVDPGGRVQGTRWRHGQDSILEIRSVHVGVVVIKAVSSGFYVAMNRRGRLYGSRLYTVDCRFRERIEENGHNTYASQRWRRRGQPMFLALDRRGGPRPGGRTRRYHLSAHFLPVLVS
Cneo AK release = Cryptococcus neoformans cell lysis inducers, primary screen, AK release luminescence, single concentration; C. neoformans lysis, adenylate kinase release luminescence, 4 h; normalised: neutral wells 0, clomiphene wells 100; lysis activity, % at 15 µM; 360,000 compounds, 0.2% hits; AID 651654, 2012;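 active = mean lysis activity across replicates of at least 80%, whatever share of replicates individually reach that level; inactive = mean lysis activity below 80%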
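Test system: log-phase Cryptococcus neoformans yeast cells. Input: 5 × 10^6 yeast cells/mL. Medium: fresh YPD growth medium. Doses: single dose. Incubation: static 4 h at 37 °C with compound, 1 h detection. Measured by: luminescent adenylate kinase detection reagent. Read-out: signal increase indicating cell lysis. Benchmarks: Clomiphene.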
PGC1a acetyl inh = inhibitors of PGC1a acetylation signal, primary screen, cell-based, U2OS, AlphaScreen, inhibitor mode | 350,000 compounds, 0.17% hits | inhibition, % at 15.6 µM | AID 651687, 2012 | AlphaScreen anti-acetyl-lysine; with virally co-expressed GCN5 acetyltransferase;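 active = every replicate shows inhibition of at least 40%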;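 also: 0% = neutral control wells and 100% = positive control wells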
Vif inh = HIV Vif self-association inhibitors, primary screen, imaging, HEK293T, single point. 340,000 compounds, 0.35% hits. AID 602346, 2012. inhibition, % at 7.49 µM. HEK293T cells, Vif self-association by quenched fluorescence, 24 h; in the data active = inhibition above about 50%, passing the limit was not always enough
PglD inh = C. jejuni PglD acetyltransferase inhibitors, primary screen, biochemical, DTNB colorimetric, single point | 360,000 compounds, 0.098% hits | AID 602405, 2012 | purified PglD enzyme, DTNB colorimetric CoA detection | inhibition, % at 12.5 µM; in the data active = inhibition above about 16%, passing the limit was not always enough
Ecoli rRNA inh = reduced GFP signal of wild-type E. coli, primary screen, bacterial rRNA inhibitor project, GFP/RFP fluorescence, OD600, single point | E. coli WT GFP vs humanized-ribosome RFP mutants, 24 h; active compounds read low; DMSO median 0, no signal -100 | GFP signal change (wild-type ribosome), % (test concentration not listed) | 350,000 compounds, 1.6% hits | AID 720706, 2013;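 active = significant combined selectivity score with lowered wild-type GFP, culture density cut under 30%, mutant RFP and density less affected; inactive = any of these conditions unmet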
The depositor's hits bear a star; x = not tested or not shown; ! = a repeat was not active. A selection: hits, their analogues and other compounds. The true share with any hit is near 2.9%.

SMILES	FGF22 binding	Cneo AK release	PGC1a acetyl inh	Vif inh	PglD inh	Ecoli rRNA inh
COc1ccccc1S(=O)(=O)N1CC[C@@H]2[C@H]1c1cc(-c3ccccc3F)ccc1N[C@@H]2CO	0	-15	1	x	1	-6
C[C@@H]1CN([C@@H](C)CO)C(=O)c2cccc(NS(=O)(=O)c3cccs3)c2O[C@@H]1CN(C)S(=O)(=O)c1cccs1	0	-2	-7	x	-4	-11
C[C@H]1CN([C@@H](C)CO)C(=O)Cc2cc(NC(=O)NC3CCCCC3)ccc2O[C@@H]1CN(C)Cc1ccccc1	-1	9	x	x	-4	2
Cc1ccc(CNCC(=O)Nc2ccc(C)cc2Br)cc1	44*	x	2	5	x	-34
O=[N+]([O-])c1cccc2nc(-c3ccccc3)c(-c3ccccc3)nc12	0	-3	-18	-3	-6	-8
CC(C)CC#Cc1ccc([C@H]2[C@@H](CO)N3C(=O)CN(S(C)(=O)=O)C[C@H]23)cc1	x	x	x	x	x	5
COc1cccc2c1-c1c(O)cccc1C2=O	0	0	x	-7	-9	-6
CCOC(=O)c1sc(N=NC2=C(O)CCCC2=O)c(C(=O)OCC)c1C	0	1	2	2	-2	-26*
Cc1ccc(CNS(=O)(=O)c2ccc3c(c2)NC(=O)C(C)S3)cc1 (stereo not drawn)	0	-2	7	11	2	-34*
COc1ccc(NC(=O)Nc2ccc3c(c2)CC(=O)N([C@@H](C)CO)C[C@H](C)[C@H](CN(C)C)O3)cc1	0	0	2	x	6	1
CC(=O)CCc1oc2ccccc2c1-c1ccccc1	0	0	x	-14	3	-34*
Cc1cccc(C(=O)Nc2ccc(O)c3c(=O)cc(-c4ccccc4Cl)oc23)c1	45*	-1	x	x	2	-1
COc1ccc(CNC(=O)c2ccc(S(=O)(=O)N3CCOCC3)cc2)cc1	78*	x	x	1	x	4
CCNC(=O)C[C@H]1CC[C@@H]2[C@H](COC[C@@H](O)CN2C(=O)Nc2ccc3c(c2)OCO3)O1	0	-7	-1	x	2	-7
CC(C)N(Cc1nc(-c2ccccc2)no1)C(=O)C(Cl)(Cl)Cl	43*	x	x	1	x	-36
COCCCn1c(SCCc2ccccc2)nc2cc(OC)c(OC)cc2c1=N	0	2	0	18	-3	-41*
Cc1cccc(NC(=O)C(=O)NCCCN2CCOCC2)c1	43*	x	-3	1	x	8
COCC(=O)N[C@H]1C=C[C@@H](CC(=O)NCc2ccc(Cl)cc2)O[C@H]1CO	x	x	-7	x	x	3
CC(=O)N(C)C[C@H]1Oc2c(N)cccc2C(=O)N(C)C[C@@H]1C	x	x	x	x	x	2
CCCCOc1ccc(/C(O)=C2/C(=O)C(=O)N(Cc3cccnc3)C2c2ccncc2)c(C)c1 (stereo not drawn)	x	x	x	-2	x	x
COC(=O)C[C@@H]1C[C@@H]2c3cc(NC(=O)Nc4ccc(C(F)(F)F)cc4)ccc3O[C@@H]2[C@@H](CO)O1	x	x	x	x	x	-21
FC(F)(F)c1ccc(NC(=S)NC2CCCCC2)cc1	0	37	4	-7	4	-54*
O=C(C[C@H]1C[C@@H]2c3cc(NC(=O)Nc4ccc(F)cc4)ccc3O[C@@H]2[C@@H](CO)O1)NCC(F)(F)F	0	-2	-1	x	5	3
C[C@@H]1CCCCO[C@H](CN(C)Cc2ccc(Cl)c(Cl)c2)[C@@H](C)CN([C@H](C)CO)C(=O)c2cc(N(C)C)ccc2O1	43*!	1	0	2	10	-15
Cc1ccc(S(=O)(=O)Nc2ccc3c(c2)C(=O)N([C@@H](C)CO)C[C@H](C)[C@@H](CN(C)C)OCCCC[C@H](C)O3)cc1	0	5	3	x	5	0

Bioassay records (PubChem BioAssay)
